How the values were obtained:
[1] = system: Mus musculus; experiment: Mortality by day 5 expressed as number of mice died to the total treated at dose 100 mg/kg in exp2; 2/6; format: ADME, organism-based; parameters: dose 100 mg/kg; conditions: in vivo
[2] = Ratio of number of 60-day survivors to the total treated mice at dose 100 mg/kg in exp2; 0/6; format: functional
[3] = Ratio of median survival times for non-survivors at dose 100 mg/kg in exp2; format: functional
Procedure, shortened: (§1)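 Mice were inoculated ip with 10^6 P388 leukemia cells on day 0. Groups of six (occasionally five) were dosed ip qd on days 1–5 with fresh suspensions; 30 mice served as untreated controls. Deaths were recorded daily up to day 60. T/C% compares the median survival of treated non-survivors (<60 days) with the control median. Medians used grouped data when there were no 30-day survivors, otherwise ungrouped data. t = toxic.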

[4] = system: Mus musculus; experiment: Median survival time of the untreated control groups, in which there are no 30-day survivors at dose 200 mg/kg in exp1; format: functional
[5] = Median survival time of the treated control groups, in which there are no 30-day survivors at dose 50 mg/kg in exp2; format: functional
[6] = system: Mus musculus; experiment: Mortality by day 5 expressed as number of mice died to the total treated at dose 50 mg/kg in exp2; 0/6; format: ADME, organism-based; parameters: dose 50 mg/kg; conditions: in vivo
[7] = system: Mus musculus; experiment: Median survival time of the untreated control groups, in which there are no 30-day survivors at dose 12 mg/kg in exp2; format: functional
[8] = Ratio of median survival times for non-survivors at dose 200 mg/kg in exp1; t= toxic; format: ADME, organism-based; parameters: dose 200 mg/kg; conditions: in vivo; procedure, shortened: as §1
[9] = system: Mus musculus; experiment: Change in weight by day 5, obtained by subtracting treated groups of animals minus control groups of animals at dose 50 mg/kg in exp1.; format: functional
Procedure, shortened: (§2)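 Mice were inoculated ip with 10^6 P388 leukemia cells on day 0, when treated and control mice weighed 19–22 g. Treatment was given ip once daily on days 1–5, within about 5 min of preparing the solution or suspension. Groups of six (occasionally five) were treated, with 30 untreated inoculated mice as controls. The day-5 weight change is the mean treated change minus the mean control change.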

[10] = Ratio of median survival times for non-survivors at dose 25 mg/kg in exp1; format: functional
[11] = system: Mus musculus; experiment: Median survival time of the untreated control groups, in which there are no 30-day survivors at dose 100 mg/kg in exp1; format: functional
[12] = system: Mus musculus; experiment: Median survival time of the treated control groups, in which there are no 30-day survivors at dose 12 mg/kg in exp2; format: functional
[13] = system: Mus musculus; experiment: Median survival time of the treated control groups, in which there are no 30-day survivors at dose 100 mg/kg in exp1; format: functional
[14] = system: Mus musculus; experiment: Median survival time of the untreated control groups, in which there are no 30-day survivors at dose 100 mg/kg in exp2; format: functional
[15] = Ratio of median survival times for non-survivors at dose 50 mg/kg in exp1; format: functional; parameters: unit: %; procedure, shortened: as §1
[16] = system: Mus musculus; experiment: Ratio of number of 30-day survivors to the total treated mice at dose 100 mg/kg in exp2*-toxic; 1/6; format: ADME, organism-based; parameters: dose 100 mg/kg; conditions: in vivo, 720 h
[17] = system: Mus musculus; experiment: Change in weight by day 5, obtained by subtracting treated groups of animals minus control groups of animals at dose 25 mg/kg in exp1.; format: functional; procedure, shortened: as §2
[18] = system: Mus musculus; experiment: Median survival time of the treated control groups, in which there are no 30-day survivors at dose 25 mg/kg in exp2; format: functional
[19] = system: Mus musculus; experiment: Mortality by day 5 expressed as number of mice died to the total treated at dose 12 mg/kg in exp2; 0/6; format: ADME, organism-based; parameters: dose 12 mg/kg; conditions: in vivo
[20] = Median survival time of the treated control groups, in which there are no 30-day survivors at dose 50 mg/kg in exp1; format: functional
[21] = system: Mus musculus; experiment: Ratio of median survival times for non-survivors at dose 50 mg/kg in exp2; format: functional; procedure, shortened: as §1
[22] = system: Mus musculus; experiment: Median survival time of the treated control groups, in which there are no 30-day survivors at dose 25 mg/kg in exp1; format: functional
[23] = system: Mus musculus; experiment: Change in weight by day 5, obtained by subtracting treated groups of animals minus control groups of animals at dose 100 mg/kg in exp1.; format: functional; procedure, shortened: as §2
[24] = system: Mus musculus; experiment: Change in weight by day 5, obtained by subtracting treated groups of animals minus control groups of animals at dose 50 mg/kg in exp2; format: functional; procedure, shortened: as §2
[25] = Median survival time of the untreated control groups, in which there are no 30-day survivors at dose 50 mg/kg in exp1; format: functional
[26] = system: Mus musculus; experiment: Mortality by day 5 expressed as number of mice died to the total treated at dose 100 mg/kg in exp1; 0/6; format: ADME, organism-based; parameters: dose 100 mg/kg; conditions: in vivo
[27] = system: Mus musculus; experiment: Mortality by day 5 expressed as number of mice died to the total treated at dose 50 mg/kg in exp1; 0/6; format: ADME, organism-based; parameters: dose 50 mg/kg; conditions: in vivo
[28] = Ratio of number of 60-day survivors to the total treated mice at dose 100 mg/kg in exp1; 0/6; format: functional
[29] = system: Mus musculus; experiment: Change in weight by day 5, obtained by subtracting treated groups of animals minus control groups of animals at dose 25 mg/kg in exp2; format: functional; procedure, shortened: as §2
[30] = system: Mus musculus; experiment: Median survival time of the treated control groups, in which there are no 30-day survivors at dose 100 mg/kg in exp2; format: functional
[31] = system: Mus musculus; experiment: Change in weight by day 5, obtained by subtracting treated groups of animals minus control groups of animals at dose 100 mg/kg in exp2*-mortality was 5/6 by day 7; format: functional
Procedure, shortened: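 Mice were inoculated ip with 10^6 P388 leukemia cells on day 0 and weighed 19–22 g that day. Compound was given ip once daily on days 1–5, within about 5 min of preparing the solution or suspension, to groups of six (occasionally five). Thirty inoculated untreated mice served as controls. The value is the average weight change of treated mice minus that of controls on day 5.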

[32] = Ratio of median survival times for non-survivors at dose 12 mg/kg in exp2; format: functional; procedure, shortened: as §1
[33] = Ratio of median survival times for non-survivors at dose 100 mg/kg in exp1; format: functional; parameters: unit: %; procedure, shortened: as §1
[34] = system: Mus musculus; experiment: Change in weight by day 5, obtained by subtracting treated groups of animals minus control groups of animals at dose 12 mg/kg in exp2; format: functional; procedure, shortened: as §2
[35] = system: Mus musculus; experiment: Median survival time of the untreated control groups, in which there are no 30-day survivors at dose 25 mg/kg in exp1; format: functional
[36] = Ratio of number of 30-day survivors to the total treated mice at dose 100 mg/kg in exp1; 1/6; format: functional
[37] = system: Mus musculus; experiment: Mortality by day 5 expressed as number of mice died to the total treated at dose 200 mg/kg in exp1; 5/6; format: ADME, organism-based; parameters: dose 200 mg/kg; conditions: in vivo
[38] = Median survival time of the untreated control groups, in which there are no 30-day survivors at dose 25 mg/kg in exp2; format: functional
[39] = Ratio of median survival times for non-survivors at dose 25 mg/kg in exp2; format: functional; procedure, shortened: as §1
[40] = system: Mus musculus; experiment: Mortality by day 5 expressed as number of mice died to the total treated at dose 25 mg/kg in exp2; 0/6; format: ADME, organism-based; parameters: dose 25 mg/kg; conditions: in vivo
[41] = system: Mus musculus; experiment: Mortality by day 5 expressed as number of mice died to the total treated at dose 25 mg/kg in exp1; 0/6; format: ADME, organism-based; parameters: dose 25 mg/kg; conditions: in vivo
[42] = system: Mus musculus; experiment: Change in weight by day 5, obtained by subtracting treated groups of animals minus control groups of animals at dose 200 mg/kg in exp1.; format: functional; procedure, shortened: as §2

CS(=O)(=O)CS(=O)(=O)OCCBr
Mortality [1]: 2 | Ratio [2]: 0 | Ratio [3]: 54 | Median survival time [4]: 10.5 | Median survival time [5]: 18 | Mortality [6]: 0 | Median survival time [7]: 13 | Ratio [8]: Toxic | Change in weight [9]: -2.1 | Ratio [10]: 136 | Median survival time [11]: 10.5 | Median survival time [12]: 12.8 | Median survival time [13]: 23.5 | Median survival time [14]: 13 | Ratio [15]: 159 | Ratio [16]: 1 | Change in weight [17]: -0.8 | Median survival time [18]: 16 | Mortality [19]: 0 | Median survival time [20]: 16.7 | Ratio [21]: 138 | Median survival time [22]: 14.3 | Change in weight [23]: -2.9 | Change in weight [24]: -1.8 | Median survival time [25]: 10.5 | Mortality [26]: 0 | Mortality [27]: 0 | Ratio [28]: 0 | Change in weight [29]: -1.5 | Median survival time [30]: 7 | Change in weight [31]: -4.7 | Ratio [32]: 98 | Ratio [33]: 224 | Change in weight [34]: 0.3 | Median survival time [35]: 10.5 | Ratio [36]: 1 | Mortality [37]: 5 | Median survival time [38]: 13 | Ratio [39]: 123 | Mortality [40]: 0 | Mortality [41]: 0 | Change in weight [42]: -5.4
